Screening data (PubChem BioAssay)
In the library only some 4.9% were active in any assay of this set; here they are far more common.
STAT1 inh = STAT1 signaling inhibition; hit rate 0.35% among 200,000; NIH 3T3 STAT1-luciferase reporter, IFN-gamma, luminescence; inhibition, % at 5.5 µM;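 active means inhibition above a set limit, the mean inhibition across all tested compounds plus 3 SD, cut at about 34% in these data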;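 further: 0% = IFN-gamma with DMSO and 100% = IFN-gamma with 300 µM nifuroxazide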
NF-kB neuron act = compounds increasing NF-kB expression in human neuronal cells; NF-kB reporter expression; stronger effect = higher value; fold change at 12.5 µM; hit rate 1.6% among 190,000; in the data active means fold change above about 3.3
STAT1 act = increases IFN-gamma driven STAT1 reporter signal | hit rate 2.6% among 200,000 | NIH 3T3 STAT1-luciferase reporter, luminescence; 100% = IFN-gamma alone, no compound | activation (% of control), % at 5.5 µM;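 active means activation above the screen-wide mean activation plus 3 SD, cut at about 130% in these data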;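 further: raw ratio to IFN-gamma control signal so 100% means no change and 0% no light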
STAT3 blocker = STAT3 signaling inhibition. AID 862. hit rate 0.89% among 190,000. U3A cells, IL-6 STAT3-luciferase reporter, luminescence; host cell line lacks STAT1. inhibition, % at 5.5 µM;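 active means inhibition above the mean inhibition across all screened compounds plus 3 SD, cut at about 44% in these data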;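 further: 0% = DMSO only wells and 100% = 100 µM nifuroxazide control wells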
STAT3 act = STAT3 signaling activation | U3A cells, IL-6 STAT3-luciferase reporter, luminescence; 100% = signal with IL-6 EC80 alone | activation (% of control), % at 5.6 µM | hit rate 0.91% among 190,000 | AID 871;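 active means activation above the screen-wide mean of compound activation plus 3 SD, cut at about 130% in these data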;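 further: 0% = background luminescence of wells with medium and substrate only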
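Material: human STAT1-deficient U3A cells with stable STAT3-luciferase reporter / Probe or stimulus: IL-6 stimulus at 33 ng/mL final / Schedule: 1 h compound pre-exposure, 6 h IL-6 stimulation, 37 °C / Technique: luminescence / Read-out basis: percent of IL-6-only median luminescence / Control set: IL-6-only high control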
APP 5'UTR act = APP 5'UTR luciferase reporter activation; activation, % at 2 µM; SH-SY5Y APP 5'UTR luciferase reporter, luminescence; zero percent = DMSO vehicle wells; hit rate 1% among 190,000; AID 1276;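 active means activation above a set limit, based on mean plus 3 SD of controls, cut at about 140% in these data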
The depositor's hits bear a star; nt = no result given.

SMILES	STAT1 inh	NF-kB neuron act	STAT1 act	STAT3 blocker	STAT3 act	APP 5'UTR act
O=C(CCC(=O)OCc1ccc(Br)cc1)Nc1ccccc1	-4	0.84	103	-3	100	5
Cc1cc(NC(=O)c2ccc(-c3ccccc3F)o2)no1	-50	2	144*	5	99	58
Oc1ccccc1CNc1cnc2ccccc2c1	-6	3.6*	103	21	85	71
CN1N=C(C(=O)Nc2ccc3c(c2)CCC3)CCC1=O	-35	1.7	132*	13	91	24
Cc1sc(NC(=O)/C=C/c2ccc(C(C)C)cc2)c(C#N)c1C	-2	1.2	102	4	98	2
Brc1ccc(-c2cnc(-c3cccs3)o2)cc1	-47	2.7	143*	3	102	89
CCOc1cc(/C=N/O)ccc1OCc1ccc(C)cc1	-34	1.5	130*	-6	102	18
CCOc1cc(S(=O)(=O)n2ccnc2)ccc1Cl	1	3.6*	99	7	102	-10
Cc1cccc2nc(COc3ccc(Cl)c4cccnc34)cn12	-33	1.4	129*	4	97	38
C/C(=N\NC(=O)c1ccc(CN2CCOCC2)cc1)c1ccc(NC(=O)c2ccccc2)cc1	-37	1.5	131*	10	96	74
CCOc1ccccc1NC(=O)c1cc(C(=O)c2cc(Br)ccc2O)coc1=N	5	1.1	95	12	91	-2
O=C(Nc1nc(-c2ccccn2)cs1)c1cc2ccccc2o1	-12	0.83	111	3	103	20
Cc1ccc(NNS(=O)(=O)c2ccc(C)cc2)cc1	3	1.1	98	-36	135*	17
NS(=O)(=O)c1cccc(NC(=O)CN2CCC(Cc3ccccc3)CC2)c1	2	1.2	98	2	103	-10
NC(=O)NC(=O)COC(=O)CCCCCNS(=O)(=O)c1ccc2c(c1)OCCO2	8	1.2	93	5	96	-4
COc1ccc(S(=O)(=O)NCc2ccc(C(=O)N3CCc4ccccc4C3)cc2)cc1	7	0.87	93	-1	99	-8
CN=c1scc(-c2ccc([N+](=O)[O-])cc2)n1/N=C/c1ccco1	-21	1.5	119	30	80	196*
COc1ccc(Cl)cc1-c1nc(-c2ccncc2)no1	-11	1.2	105	6	97	-7
O=C(Nc1ccccc1)c1ccc(-c2ccccc2)s1	-44	2.4	137*	-2	105	60
COc1ccc(CC(=O)Nc2cccc(-c3nnc(-c4ccc(C)cc4)o3)c2)cc1OC	-5	0.8	104	18	90	9
COc1ccc(C(=O)Cc2ccc(F)cc2)c(OC)c1	-44	1.9	138*	6	98	46
c1ccc2c(c1)CCN(c1nc3cc4c(cc3s1)OCCO4)C2	37*	1.1	66	88*	24	148*
O=C(Nc1ccc2c(c1)ncn2-c1ccccc1)c1ccco1	-55	1.2	140*	9	95	70
O=C(/C=C\Nc1cccc(F)c1)c1ccc2c(c1)OCO2	51*	2.3	63	96*	21	196*
Cc1nn(C(C)C(=O)N2CCc3ccccc32)c(C)c1[N+](=O)[O-] (configuration not stated)	9	1.4	92	3	101	13
SMILES	STAT1 inh	NF-kB neuron act	STAT1 act	STAT3 blocker	STAT3 act	APP 5'UTR act
COc1ccc(C2CC(C(F)(F)F)n3nc(C(=O)Nc4c(C)n(C)n(-c5ccccc5)c4=O)c(Cl)c3N2)cc1 (configuration not stated)	-7	0.93	106	-3	105	0
CCOCC(=O)Nc1nc2ccc(OC)cc2s1	-28	3.3	126	28	81	73
Cc1c(/C=N/O)c2ccccn2c1C=O	4	1.1	97	-5	106	10
Cc1ccc2c(c1)N=C(c1ccc(Cl)cc1)CO2	-52	3.6*	148*	-6	107	72
Cc1cccc(OCC(=O)Nc2ccc3c(c2)OCO3)c1C	0	1.2	100	13	92	26
CCCCCCn1c(NCC)nc2c1c(=O)n(C)c(=O)n2C	40*	0.97	64	67*	43	-2
C#CCNC(=O)C1=C[C@H](c2ccc(C(F)(F)F)cc2)C[C@H](OCCCCO)O1	0	1	101	nt	nt	9
C1CCN=C(Nc2nc3c(s2)CCCC3)CC1	-34	1.8	131*	4	100	30
Cc1cccc(NC(=O)Nc2ccc([N+](=O)[O-])cc2)n1	-36	1.1	134*	12	90	15
COc1cccc(OC)c1C(=O)Nc1ccc2c(c1)OCCO2	0	0.99	100	-2	104	21
Cc1cc(C(=O)Nc2sc3c(c2C#N)CCCC3)no1	-22	3.1	119	4	101	92
Cc1oc2cc3c(C(=O)N4CCCCC4)c(C)oc3cc2c1C(=O)N1CCCCC1	-43	0.88	139*	-31	132	71
COc1ccc(-c2coc3cc(OC)cc(O)c3c2=O)cc1	-48	5.5*	143*	-1	102	155*
CN1CCN(Cn2cc(/C=C/C(=O)c3ccccc3)c3ccccc32)CC1	-34	13*	131*	16	91	165*
CCCC(=O)c1ccc(N2CCCCCC2)c(F)c1	-15	2.1	114	3	102	8
Fc1ccc(-c2csc(-c3ccccn3)n2)cc1F	-46	2.8	140*	15	92	9
CCOc1ccc2c(c1)C(N(CCN1CCOCC1)C(=S)Nc1ccccc1OC)CC(C)(C)O2 (configuration not stated)	5	1.1	94	4	106	10
N#Cc1cn(-c2ccccc2)nc1-c1ccc2c(c1)OCCO2	-50	2.2	146*	-16	114	118
O=C(CN1C(=O)CCC1=O)Nc1nc(-c2nc3ccccc3s2)cs1	-32	1.2	131*	0	100	52
Cc1nc2ccc(S(=O)(=O)NCC(=O)N(C)Cc3ccccc3)cc2s1	2	1.2	98	2	100	9
Cc1noc(C)c1COC(=O)CCCc1c[nH]c2ccccc12	14	1.2	88	-32	134*	-17
CCN(CC)C(=O)c1ccc2c(c1)nnn2C	0	1.1	100	3	101	13
CN(CC(=O)Nc1ccc(Cl)cc1)c1ccc(S(=O)(=O)N2CCCCC2)cc1[N+](=O)[O-]	4	0.76	97	-10	104	-2
Cc1ccc(C)c(-n2c(SCC(=O)NC(C(=O)O)C(C)C)nnc2-c2cccc(Cl)c2)c1 (configuration not stated)	-1	0.93	100	-3	103	2
